CRFR2-BP antag: antagonists of CRF-binding protein/CRF-R2 receptor complex | inhibition, % at 11.8 µM | HEK293 CRF-R2/CRF-BP, CRF-induced calcium fluorescence | actives 0.59% (n = 350,000) | AID 588475;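 active = inhibition of the ligand-induced calcium signal above about 50% at the single tested concentration, limit read from the data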
TRPML3 agonist: activates the human TRPML3 channel; HEK293 TRPML3-YFP, Fluo-8 calcium fluorescence; 100% = the carbachol control signal; activation, % at 3 µM; actives 0.29% (n = 220,000); Q8TDD5;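 active = activation above its plate's cutoff, the mean activation of the plate's test wells plus 3 SD, cut at about 12% in these data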;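 note: 0% = DMSO only wells and 100% = carbachol wells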
Target sequence (Q8TDD5 whole entry, looked up): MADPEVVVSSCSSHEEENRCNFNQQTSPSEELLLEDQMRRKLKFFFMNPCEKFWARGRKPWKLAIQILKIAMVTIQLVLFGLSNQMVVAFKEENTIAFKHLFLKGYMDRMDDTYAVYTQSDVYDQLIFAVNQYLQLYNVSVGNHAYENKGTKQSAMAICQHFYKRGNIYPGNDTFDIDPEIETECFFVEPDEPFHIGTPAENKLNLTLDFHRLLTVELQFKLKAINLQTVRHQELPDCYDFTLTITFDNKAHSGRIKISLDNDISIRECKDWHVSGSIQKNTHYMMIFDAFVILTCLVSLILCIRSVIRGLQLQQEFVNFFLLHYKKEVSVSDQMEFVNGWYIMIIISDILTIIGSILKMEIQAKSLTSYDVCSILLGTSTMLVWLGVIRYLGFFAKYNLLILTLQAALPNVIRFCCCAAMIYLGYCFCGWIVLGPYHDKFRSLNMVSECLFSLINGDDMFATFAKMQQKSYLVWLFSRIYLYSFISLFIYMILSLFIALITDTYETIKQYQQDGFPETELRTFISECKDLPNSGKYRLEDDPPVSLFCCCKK
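system = HEK293 cells stably carrying human TRPML3-YFP | doses = one concentration, 3 µM nominal, 0.3% DMSO | timing = dye loading 1 h 37 °C then 30 min ambient, 125 s read | detection = Fluo-8 calcium dye fluorescence, ex 470-495, em 515-575 nm | benchmarks = high control carbachol 87 µM, low control DMSO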
GPR7 antagonist: antagonists of human GPR7 (neuropeptides B/W receptor 1). AID 1861. GPR7-expressing cells, fluorescence antagonist assay. inhibition, % at 4.4 µM. P48145. actives 1.1% (n = 290,000); in the data active = inhibition above about 16%, passing the limit was not always enough;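 note: cells stimulated with the agonist NPW; 0% = agonist with vehicle and 100% = vehicle without agonist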
CRFBP-R2 agonist: CRF-BP/CRF-R2 complex agonism; activation, % at 13.2 µM; actives 0.46% (n = 350,000); AID 588473; HEK293 CRF-R2/CRF-BP, calcium dye fluorescence (FLIPR); percent of saturating CRF peptide response;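 active = activation of at least 50%, plus an integration ratio under a set limit after plate pattern correction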;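 note: plate controls were neutral control wells without compound for no effect and CRF at EC100 for full effect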
zfTRPN1 agonist: agonists of zebrafish TRPN1 channel | HEK293 zebrafish TRPN1-YFP, Fluo-8 calcium fluorescence; 100% = response to 87 µM carbachol | activation, % at 3 µM | actives 0.18% (n = 220,000);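 active = activation above its plate's cutoff, the mean activation of test wells on that plate plus 3 SD, cut at about 19% in these data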;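 note: 0% = DMSO alone and 100% = 87 µM carbachol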
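Assay system: Zebrafish TRPN1-YFP in HEK293 cells | Incubation: Dye loading 1 h at 37 °C, then 30 min room temperature | Measured by: Kinetic Fluo-8 fluorescence, ex 470-495, em 515-575 nm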
GPR7 antag conf: confirmation of human GPR7 antagonists; inhibition, % at 4.4 µM; AID 1952; GPR7-expressing cells, calcium fluorescence antagonist mode; actives 52% (n = 2,400); shares compounds with GPR7 antagonist; in the data active = inhibition above about 24%;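 note: stimulated with the GPR7 agonist NPW; 0% = agonist plus vehicle and 100% = vehicle alone without agonist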
MCHR1 antagonist: antagonizes human MCHR1, a GPR7 antagonist counter-screen. shares compounds with GPR7 antagonist. MCHR1-expressing cells, fluorescence antagonist assay. inhibition, % at 4.4 µM. actives 62% (n = 2,400). AID 2148; in the data active = inhibition above about 22%;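 note: 0% = vehicle with agonist and 100% = vehicle without agonist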
Active calls of the source: *; x = not tested or not shown. Compounds with a hit are over-represented: about 2% of the library has one in this group of screens.

SMILES	CRFR2-BP antag	TRPML3 agonist	GPR7 antagonist	CRFBP-R2 agonist	zfTRPN1 agonist	GPR7 antag conf	MCHR1 antagonist
Fc1ccccc1Cc1noc(CN2CCN(c3ccc(Cl)cn3)CC2)n1	20	0	21*	-3	-1	13	26*
CCOc1ccc(NC(=O)CC(Cc2cc(C)cc(C)c2)C(=O)O)cc1 (configuration not stated)	1	x	-9	-1	x	x	x
COc1ccc(C(CCNCc2ccccc2)c2ccc(F)cc2)cc1 (configuration not stated)	-44	1	24	18	2	x	x
C/C(=N\NC(=O)CCc1ccccc1)C1C(=O)c2ccccc2C1=O	4	0	-10	-2	1	x	x
O=S1(=O)CCN2C(Cc3ccc(SC(F)F)cc3)=CSC2=N1	-1	1	24*	0	2	17	12
CN1CCN(CCOC2Cc3ccccc3Sc3ccc(Cl)cc32)CC1 (configuration not stated)	-19	1	23*	1	0	33*	44*
CCOC(=O)CC(=O)CSc1nc(C)cc(C)c1C#N	-6	1	-12	2	0	x	x
Cc1ccc([N+](=O)[O-])cc1S(=O)(=O)Nc1ccc(C(=O)NCC2CCCO2)cc1 (configuration not stated)	-4	x	x	-1	x	x	x
CC(=O)c1cc(-c2ccccc2)n(CCC(=O)NC2CCC(C)CC2)c1C (configuration not stated)	-5	-1	23*	-4	0	5	-5
COC(CNC(=O)c1cccnc1)OC	9	1	-5	2	2	x	x
CCCSc1ccc2nc(NC(=O)OC)[nH]c2c1	-24	0	29*	-2	-2	40*	28*
O=C(C1CCN(S(=O)(=O)c2ccc(Br)cc2)CC1)N1CCOCC1	18	x	0	-2	x	x	x
Cc1ccc(C)c(N2N=C(C(=O)OCc3nnc(-c4ccccc4Br)o3)CCC2=O)c1	-8	x	x	1	x	x	x
COc1ccc([N+](=O)[O-])cc1NC(=O)C(C)OC(=O)Cc1ccc(OC)c(OC)c1 (configuration not stated)	17	x	x	0	x	x	x
O=C(NC(Cc1ccccc1)C(=O)N1CCN(S(=O)(=O)c2ccccc2)CC1)c1ccccc1 (configuration not stated)	-8	x	22*	7	x	-8	4
CC(C)NS(=O)(=O)c1ccc(NC(=O)C(C)Oc2ccc(C(=O)c3ccccc3)cc2)cc1 (configuration not stated)	-115	21*	91*	162*	50*	92*	96*
Cc1cc(C)c2oc(C(=O)N(Cc3ccccc3)c3ccccn3)cc(=O)c2c1	1	-1	26*	-1	-2	-9	16
CCCC(=O)Nc1cccc(-c2cn3cccnc3n2)c1	1	0	68*	2	-1	8	5
COc1ccc(-n2c(SCC(=O)Nc3ccc([N+](=O)[O-])cc3OC)nc3ccccc32)cc1	30	0	0	6	0	x	x
CC(C)N=c1c([N+](=O)[O-])nn(C)n1O	-4	1	-4	0	0	x	x
CS(=O)(=O)N1CCc2cc(-c3csc(NC(=O)Cc4cccs4)n3)ccc21	-5	5	39*	1	9	69*	83*
C=CCn1cnc2c(c1=O)c1nc3ccccc3nc1n2/N=C/c1ccccn1	43	x	x	-3	x	x	x
CCN(Cc1ccccc1)Cc1nnnn1Cc1ccccc1	15	-2	26*	-1	-4	18	16
CCOc1cc(/C=C2\NC(=O)NC2=O)ccc1OC(C)C(=O)O (configuration not stated)	0	x	32*	-1	x	-16	-8
c1ccc(-c2nnc(SCc3nnc(-c4cccs4)o3)o2)cc1	-14	0	1	32	0	x	x
SMILES	CRFR2-BP antag	TRPML3 agonist	GPR7 antagonist	CRFBP-R2 agonist	zfTRPN1 agonist	GPR7 antag conf	MCHR1 antagonist
O=C(Cc1cccs1)N(Cc1cccs1)C1(C(=O)NC2CCCC2)CCCCC1	-6	-2	47*	1	-1	37*	51*
CC(=O)c1cccc(NS(=O)(=O)c2ccc(C(=O)Nc3ccccc3)cc2)c1	2	x	22*	2	x	29*	50*
O=C(NC1CCCN(C2Cc3ccccc3C2)C1)c1ccc(F)cc1Cl (configuration not stated)	-10	x	-8	-1	x	x	x
COC(=O)c1ccc(CSc2ccccc2NC(=S)Nc2cccc(C(F)(F)F)c2)o1	9	x	x	-3	x	x	x
CCCSc1nnc(CSc2nc3ccccc3s2)n1-c1ccccc1	32	0	32*	0	-1	10	50*
CC(Oc1ccc(Cl)cc1)C(=O)Nc1ccc(S(=O)(=O)N2CCOCC2)cc1 (configuration not stated)	-26	x	56*	37	x	53*	61*
CCOc1ccc(/C=C(\C#N)C(=O)Nc2cccnc2)cc1	-16	2	-4	1	0	x	x
CN1CCN(CC(=O)Nc2c(C(=O)C3CC3)oc3ccccc23)CC1	8	1	21*	0	0	1	10
Cc1cccc(OCC(=O)OC(C)C(=O)Nc2ccc(S(=O)(=O)N3CCCCC3)cc2)c1 (configuration not stated)	-14	x	x	3	x	x	x
Cc1c2ccccc2nc2c(F)c(NCCO)c(F)c(F)c12	-9	1	6	19	0	x	x
O=C(C#Cc1ccccc1)c1ccco1	-14	x	56*	29	x	58*	66*
CC(=O)Nc1ccc(S(=O)(=O)NCCN2CCNC2=O)cc1Cl	3	x	-5	-1	x	x	x
CCC(=O)Nc1cccc(NC(=O)CSc2nnnn2Cc2ccccc2)c1	2	0	23*	-1	1	12	14
Cc1cccc(N2CCN(S(=O)(=O)c3ccc4c(c3)CC(C)N4C(=O)C3CC3)CC2)c1C (configuration not stated)	9	x	28*	1	x	29*	44*
O=C(CSc1nc(O)cc(=O)n1C1CCCC1)Nc1cccc(Cl)c1Cl	4	1	28*	-1	1	15	7
CCOC(=O)c1cc(S(=O)(=O)N2CCN(c3ccccc3OC)CC2)cn1C	6	x	-8	1	x	x	x
COc1ccc(NC(=O)CCS(=O)(=O)c2ccccc2Cl)cc1S(=O)(=O)Nc1ccc(Cl)cc1	3	0	25*	0	-1	23	25*
O=C1/C(=C/c2cccnc2)SC(=S)N1Cc1ccco1	16	x	x	-4	x	x	x
CCn1c(CNC(=O)C2CCCCC2)cc2cc(C)ccc21	5	x	28*	0	x	-11	-2
O=C(c1cnsn1)N1CCCC(Nc2ccc(F)c(F)c2)C1 (configuration not stated)	-7	x	-7	0	x	x	x
CCC(=O)N1c2ccc(S(=O)(=O)N3CCN(c4ccc([N+](=O)[O-])cc4)CC3)cc2CC1C (configuration not stated)	-14	x	36*	-2	x	33*	44*

Screening data (PubChem)
